Laboratory results: ChEMBL document CHEMBL4364265, “Oridonin derivatives as potential anticancer drug candidates triggering apoptosis through mitochondrial pathway in the liver cancer cells” (Eur J Med Chem, 2019)
Activity calls are given as the source filed them. No cut-off for these calls is given here.

Columns and labels:
[1] = test system: RPMI-8226; assay: Antiproliferative activity against human RPMI8226 cells incubated for 72 hrs by CCK8 cells; type: functional, cell-based; details: RPMI-8226, 72 h
Outline: (§1)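 CCK-8 proliferation assay. 10,000 cells per well were preincubated 24 h at 37 °C with 5% CO2, then given compound dissolved in DMSO and incubated 72 h. CCK-8 was added for 4 h and absorbance read at 450 nm. IC50 was taken from dose-response curves as mean ± SEM of at least three independent experiments, with paclitaxel as positive control. HepG2 and L-O2 were grown in DMEM/10% FBS; A549 and RPMI-8226 in RPMI 1640/10% FBS.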

[2] = test system: HepG2; assay: Antiproliferative activity against human HepG2 cells incubated for 72 hrs by CCK8 cells; type: functional, cell-based; details: HepG2, 72 h; outline: as §1
[3] = test system: A549; assay: Antiproliferative activity against human A549 cells incubated for 72 hrs by CCK8 cells; type: functional, cell-based; details: A549, 72 h; outline: as §1
[4] = test system: PLC-PRF-5; assay: Antiproliferative activity against human PLC/PRF/5 cells incubated for 72 hrs by CCK8 cells; type: functional, cell-based; details: PLC-PRF-5, 72 h
[5] = test system: L02; assay: Cytotoxicity against human LO2 cells incubated for 72 hrs by CCK8 cells; type: cell-based; details: L02, 72 h; outline: as §1
[6] = test system: HepG2; assay: Inhibition of colony formation in human HepG2 cells at 0.1 to 1 uM incubated for 10 days by crystal violet staining based microscopic method; type: functional, cell-based
Outline: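 Five hundred cells plated per 30 mm dish and left 12 h. Medium with compound was added (0, 0.1, 0.5, 1 µM) or DMSO as negative control, and cells grew 10 days. Colonies were fixed in methanol 15 min, stained with 0.1% crystal violet 15 min, photographed and counted. Colony size was checked by microscope. Relative colony number is mean ± SD of ≥3 independent experiments.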

[7] = Selectivity index, ratio of IC50 for human LO2 cells to IC50 for human PLC/PRF/5 cells
Outline: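 L-O2 and PLC/PRF/5 cells were grown in DMEM with 10% FBS at 37 °C and 5% CO₂. For CCK-8 proliferation, 10,000 cells per well were pre-incubated 24 h, then exposed to compound in DMSO for 72 h. CCK-8 was added for 4 h and A450 read. IC50 came from dose–response curves; SI is IC50(L-O2)/IC50(PLC/PRF/5).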

[8] = test system: HepG2; assay: Antiproliferative activity against human HepG2 cells incubated for 72 hrs in presence of oridonin by CCK8 cells; type: functional, cell-based; details: HepG2, 72 h
[9] = test system: PLC-PRF-5; assay: Antiproliferative activity against human PLC/PRF/5 cells incubated for 72 hrs in presence of oridonin by CCK8 cells; type: functional, cell-based; details: PLC-PRF-5, 72 h
[10] = test system: PLC-PRF-5; assay: Antitumour activity against human PLC/PRF/5 cells xenografted in nude mouse assessed as reduction in tumour weight at 10 mg/kg, iv administrated once every 3 days for 4 weeks relative to control; type: functional
Outline: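 PLC/PRF/5 xenograft. 2 × 10^7 cells in 0.2 mL saline were injected s.c. into the right forelimb of nude mice. At about 120 mm3, mice were randomized into 3 groups of 6 and dosed i.v. at 10 mg/kg once every three days for 4 weeks. Vehicle was 10% N-methylpyrrolidone/12% Tween-80/78% saline. Volume (a×b²/2) and body weight were recorded daily, and tumors were excised and weighed at the end.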

[11] = test system: PLC-PRF-5; assay: Inhibition of colony formation in human PLC/PRF/5 cells assessed as decrease in colony size at 0.1 to 1 uM incubated for 10 days by crystal violet staining based microscopic method

| IC50 [1] [µM] | IC50 [2] [µM] | IC50 [3] [µM] | Compound | other results |
| --- | --- | --- | --- | --- |
| 11 | 5.67 | 10.9 | C=C1C(=O)[C@]23[C@H](O)[C@H]1CC[C@H]2[C@@]12CO[C@@]3(O)[C@@H](O)[C@@H]1C(C)(C)CC[C@@H]2OC(C)=O |  |
| 14.7 | 15.4 | 12.4 | C=C1C(=O)[C@]23[C@H](OC(=O)c4ccc(F)c(F)c4F)[C@H]1CC[C@H]2[C@@]12CO[C@]3(O)[C@@H](O)[C@@H]1C(C)(C)CC[C@@H]2O |  |
| 10.5 | 6.54 | 20.9 | C=C1C(=O)[C@]23[C@H](OC(=O)c4ccc(F)c(NC(=O)c5ccc(OC(F)(F)F)cc5)c4)[C@H]1CC[C@H]2[C@@]12CO[C@]3(O)[C@@H](O)[C@@H]1C(C)(C)CC[C@@H]2O |  |
| 19 | 3.76 | 17.2 | C=C1C(=O)[C@]23[C@H](OC(=O)c4ccc(F)c(NC(=O)Cc5ccc(OC)c(OC)c5)c4)[C@H]1CC[C@H]2[C@@]12CO[C@]3(O)[C@@H](O)[C@@H]1C(C)(C)CC[C@@H]2O |  |
| 17.5 | 16 | 14 | C=C1C(=O)[C@]23[C@H](OC(=O)c4ccc(OCc5ccccc5)cc4F)[C@H]1CC[C@H]2[C@@]12CO[C@]3(O)[C@@H](O)[C@@H]1C(C)(C)CC[C@@H]2O |  |
| > 100 | 32.3 | > 100 | C=C1C(=O)[C@]23[C@H](OC(=O)CCCCC4CCSS4)[C@H]1CC[C@H]2[C@@]12CO[C@]3(O)[C@@H](O)[C@@H]1C(C)(C)CC[C@@H]2O (some centres not stated) |  |
|  | 0.98 |  | C=C1C(=O)[C@]23[C@H](OC(=O)[C@H](CC(C)C)NC(=O)OC(C)(C)C)[C@H]1CC[C@H]2[C@@]12CO[C@]3(O)[C@@H](O)[C@@H]1C(C)(C)CC[C@@H]2O | IC50 [4]: 2.67 µM; IC50 [5]: 6.3 µM; inhibition [6]: Active; Ratio IC50 [7]: 2.4 |
| 8.65 | 9.76 | 11.5 | C=C1C(=O)[C@]23[C@H](OC(=O)c4ccc(OC)c(OCCBr)c4)[C@H]1CC[C@H]2[C@@]12CO[C@]3(O)[C@@H](O)[C@@H]1C(C)(C)CC[C@@H]2O |  |
| 1.53 | 0.18 | 0.39 | CC(=O)O[C@H]1C(=O)[C@@]2(C)[C@H]([C@H](OC(=O)c3ccccc3)[C@]3(O)C[C@H](OC(=O)[C@H](O)[C@@H](NC(=O)c4ccccc4)c4ccccc4)C(C)=C1C3(C)C)[C@]1(OC(C)=O)CO[C@@H]1C[C@@H]2O [PACLITAXEL] |  |
| 9.42 | 8.99 | 14 | C=C1C(=O)[C@]23[C@H](OC(=O)CCc4ccc(OC)cc4)[C@H]1CC[C@H]2[C@@]12CO[C@]3(O)[C@@H](O)[C@@H]1C(C)(C)CC[C@@H]2O |  |
| 14.3 | 3.1 | 14.7 | C=C1C(=O)[C@]23[C@H](OC(=O)c4ccc(F)cc4)[C@H]1CC[C@H]2[C@@]12CO[C@]3(O)[C@@H](O)[C@@H]1C(C)(C)CC[C@@H]2O |  |
| 13 | 12.3 | 10.5 | C=C1C(=O)[C@]23[C@H](O)[C@H]1CC[C@H]2[C@@]12CO[C@]3(O)[C@@H](OC(C)=O)[C@@H]1C(C)(C)CC[C@@H]2OC(C)=O |  |
|  | > 100 |  | COc1ccc(/C=C/C(=O)O)cc1 [4-METHOXYCINNAMIC ACID] | IC50 [8]: 8.56 µM; IC50 [9]: 6.55 µM; IC50 [4]: > 100 µM |
| 5.98 | 5.98 | 8.8 | C=C1C(=O)[C@]23[C@H](OC(=O)/C=C/c4cc(OC)c(OC)c(OC)c4)[C@H]1CC[C@H]2[C@@]12CO[C@]3(O)[C@@H](O)[C@@H]1C(C)(C)CC[C@@H]2O |  |
| 13.9 | 5.4 | 10.5 | C=C1C(=O)[C@@]23C(=O)[C@@H](OC(C)=O)[C@@H]4C(C)(C)CC[C@H](OC(C)=O)[C@@]4(COC(C)=O)[C@@H]2CC[C@@H]1[C@H]3OC(C)=O |  |
| 10.9 | 8.79 | 37.5 | C=C1C(=O)[C@]23[C@H](OC(=O)Cc4cc(OC)c(OC)c(OC)c4)[C@H]1CC[C@H]2[C@@]12CO[C@]3(O)[C@@H](O)[C@@H]1C(C)(C)CC[C@@H]2O |  |
| 5.01 | 5.66 | 16.7 | C=C1C(=O)[C@]23[C@H](OC(=O)c4ccc(CCl)cc4)[C@H]1CC[C@H]2[C@@]12CO[C@]3(O)[C@@H](O)[C@@H]1C(C)(C)CC[C@@H]2O |  |
| 15.8 | 27.5 | 31.1 | C=C1C(=O)[C@]23[C@H](OC(=O)c4cccnc4Cl)[C@H]1CC[C@H]2[C@@]12CO[C@]3(O)[C@@H](O)[C@@H]1C(C)(C)CC[C@@H]2O |  |
| 5.77 | 1.98 | 24.9 | C=C1C(=O)[C@]23[C@H](OC(=O)/C=C/c4ccc(OC)c(OC)c4)[C@H]1CC[C@H]2[C@@]12CO[C@]3(O)[C@@H](O)[C@@H]1C(C)(C)CC[C@@H]2O | IC50 [4]: 1.03 µM; IC50 [5]: 1.85 µM; inhibition [6]: Active; Ratio IC50 [7]: 1.8 |
|  | 2.07 |  | C=C1C(=O)[C@@]23C(=O)[C@H]4OC[C@]5([C@@H](OC(C)=O)CCC(C)(C)[C@@H]45)[C@@H]2CC[C@@H]1[C@H]3O |  |
| 6.71 | 8.2 | 11 | C=C1C(=O)[C@]23[C@H](OC(=O)c4ccc(F)c(NC(=O)c5ccc(OC)c(OCc6ccccc6)c5)c4)[C@H]1CC[C@H]2[C@@]12CO[C@]3(O)[C@@H](O)[C@@H]1C(C)(C)CC[C@@H]2O |  |
| 16.6 | 44.6 | 22.6 | C=C1C(=O)[C@]23[C@H](OC(=O)[C@@H]4OC(c5ccc(OC)cc5)N(C(=O)OC(C)(C)C)[C@H]4c4ccccc4)[C@H]1CC[C@H]2[C@@]12CO[C@]3(O)[C@@H](O)[C@@H]1C(C)(C)CC[C@@H]2O (some centres not stated) |  |
| 12.2 | 26 | 10.7 | C=C1C(=O)[C@]23[C@H](OC(=O)c4cc(F)ccc4F)[C@H]1CC[C@H]2[C@@]12CO[C@]3(O)[C@@H](O)[C@@H]1C(C)(C)CC[C@@H]2O |  |
| 10.1 | 9.63 | 22.8 | C=C1C(=O)[C@]23[C@H](OC(=O)CCc4ccc(OC)c(OC)c4)[C@H]1CC[C@H]2[C@@]12CO[C@]3(O)[C@@H](O)[C@@H]1C(C)(C)CC[C@@H]2O |  |
| 12.4 | 12.6 | 11 | C=C1C(=O)[C@]23[C@H](OC(=O)CCc4cc(OC)c(OC)c(OC)c4)[C@H]1CC[C@H]2[C@@]12CO[C@]3(O)[C@@H](O)[C@@H]1C(C)(C)CC[C@@H]2O |  |
| 9.25 | 8.12 | 30.4 | C=C1C(=O)[C@]23[C@H](O)[C@H]1CC[C@H]2[C@@]12CO[C@]3(O)[C@@H](O)[C@@H]1C(C)(C)CC[C@@H]2O [ORIDONIN] | Activity [10]: inactive; IC50 [4]: 7.41 µM; inhibition [11]: Active; IC50 [5]: 17.5 µM; inhibition [6]: Active; Ratio IC50 [7]: 2.4 |
| 35.2 | 36.6 | 17.4 | C=C1C(=O)[C@]23[C@H](OC(=O)c4ccc(C#N)cc4)[C@H]1CC[C@H]2[C@@]12CO[C@]3(O)[C@@H](O)[C@@H]1C(C)(C)CC[C@@H]2O |  |
